Measured values published in ChEMBL document CHEMBL1125157, “Synthesis and biological evaluation of 14-alkoxymorphinans. 3. Extensive study on cyprodime-related compounds” (J Med Chem, 1990).
Active and inactive are the calls of the source. No cut-off for these calls is given here.

Columns and labels:
[1] = molecular target: Delta-type opioid receptor (Mus musculus) (UniProt P32300); assay: Antagonistic activity (Ke) at Opioid receptor delta 1 was determined against DADLE in the mouse vas deferens (MVD) method.; assay type: functional, tissue-based
Summary of the method: (§1)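 Mouse vas deferens antagonism was measured against normorphine (μ), ethylketocyclazocine (κ) or DADLE (δ in this tissue). Ke = [antagonist]/(DR − 1), where DR is the ratio of equiactive agonist concentrations with and without antagonist. Antagonist concentrations were chosen to give a dose ratio between 3 and 10 against the relevant agonist.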

[2] = molecular target: Mu-type opioid receptor (Mus musculus) (UniProt P42866); assay: Antagonistic activity (Ke) against nor-morphine and Opioid receptor mu 1 of mouse vas deferens assay; assay type: functional, tissue-based; summary of the method: as §1
[3] = molecular target: Mu-type opioid receptor (Homo sapiens) (UniProt P35372); assay: Agonist potency against mu opioid receptor expressed as the ratio of the ED40 concentrations of the ethylketocyclazocin and compound in guinea pig ileum TS= Too shallow to estimate ED40; assay type: functional, tissue-based
Summary of the method: (§2)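 Agonist activity tested on electrically stimulated isolated tissue twitch (mouse vas deferens and guinea pig ileum). ED40 is the concentration giving 40% inhibition of twitch height. Potency is given as the ratio of the ED40 of the reference agonist (normorphine, ethylketocyclazocine or DADLE) to that of the test compound. TS marks a curve too shallow to reach 40% inhibition. NA means no agonist activity was detected.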

[4] = molecular target: Mu-type opioid receptor (Homo sapiens) (UniProt P35372); assay: Agonist potency against mu opioid receptor expressed as the ratio of the ED40 concentrations of the DADLE and compound in guinea pig ileum; NA= No agonist activity detected; assay type: functional, tissue-based; summary of the method: as §2
[5] = molecular target: Mu-type opioid receptor (Homo sapiens) (UniProt P35372); assay: Agonist potency against mu opioid receptor expressed as the ratio of the ED40 concentrations of the normorphine and compound in guinea pig ileum; NA= No agonist activity detected; assay type: functional, tissue-based; summary of the method: as §2
[6] = molecular target: Kappa-type opioid receptor (Mus musculus) (UniProt P33534); assay: Antagonistic activity (Ke) at Opioid receptor kappa 1 was determined against ethylketocyclazocine in the mouse vas deferens (MVD); assay type: functional, tissue-based; summary of the method: as §1
[7] = molecular target: T1, Opioid receptors; mu & delta (Homo sapiens) (UniProt P41143+P35372); assay: Selectivity ratio was determined using the Ke value of Opioid receptor delta 1 to that of mu receptor
Summary of the method: (§3)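 Selectivity is the ratio of Ke values from mouse vas deferens antagonism, with Ke = [antagonist]/(DR − 1). DADLE gave the δ value, ethylketocyclazocine the κ value and normorphine the μ value. Antagonist concentrations gave a dose ratio of 3–10.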

[8] = molecular target: Opioid receptors; mu & kappa (Homo sapiens) (UniProt P41145+P35372); assay: Selectivity ratio was determined using the Ke value of kappa receptor to that of mu receptor; summary of the method: as §3
[9] = molecular target: T1, Opioid receptors; mu & delta (Homo sapiens); assay: Selectivity ratio was determined using the Ke value of Opioid receptor delta 1 to that of Opioid receptor mu 1; summary of the method: as §3
[10] = molecular target: Delta-type opioid receptor (Mus musculus) (UniProt P32300); assay: Antagonistic activity (Ke) at Opioid receptor delta 1 was determined against DADLE in the mouse vas deferens (MVD); assay type: functional, tissue-based; summary of the method: as §1
[11] = molecular target: Mu-type opioid receptor (Homo sapiens) (UniProt P35372); assay: Agonist potency against mu opioid receptor expressed as the ratio of the ED40 concentrations of the ethylketocyclazocin and compound in guinea pig ileum; assay type: functional, tissue-based; summary of the method: as §2
[12] = molecular target: Mu-type opioid receptor (Homo sapiens) (UniProt P35372); assay: Agonist potency against mu opioid receptor expressed as the ratio of the ED40 concentrations of the DADLE and compound in guinea pig ileum; assay type: functional, tissue-based; summary of the method: as §2
[13] = molecular target: Mu-type opioid receptor (Cavia porcellus) (UniProt P97266); assay: Agonist potency against Opioid receptor mu 1 expressed as the ratio of the ED40 concentrations of the ethylketocyclazocin and compound in guinea pig ileum TS= Too shallow to estimate ED40; assay type: functional, tissue-based; summary of the method: as §2
[14] = molecular target: Mu-type opioid receptor (Cavia porcellus) (UniProt P97266); assay: (§4) Agonist potency against Opioid receptor mu 1 expressed as the ratio of the ED40 concentrations of the normorphine and compound in guinea pig ileum; NA= No agonist activity detected; assay type: functional, tissue-based; summary of the method: as §2
[15] = molecular target: Mu-type opioid receptor (Mus musculus) (UniProt P42866); assay: as §4; assay type: functional, tissue-based; summary of the method: as §2
[16] = molecular target: Mu-type opioid receptor (Cavia porcellus) (UniProt P97266); assay: Agonist potency against Opioid receptor mu 1 expressed as the ratio of the ED40 concentrations of the ethylketocyclazocin and compound in guinea pig ileum; assay type: functional, tissue-based; summary of the method: as §2
[17] = molecular target: Mu-type opioid receptor (Mus musculus) (UniProt P42866); assay: Agonist potency against Opioid receptor mu 1 expressed as the ratio of the ED40 concentrations of the normorphine and compound in guinea pig ileum; assay type: functional, tissue-based; summary of the method: as §2
[18] = molecular target: Mu-type opioid receptor (Cavia porcellus) (UniProt P97266); assay: Agonist potency against Opioid receptor mu 1 expressed as the ratio of the ED40 concentrations of the DADLE and compound in guinea pig ileum […]; assay type: functional, tissue-based; summary of the method: as §2
[19] = molecular target: Mu-type opioid receptor (Homo sapiens) (UniProt P35372); assay: Agonist potency against mu opioid receptor expressed as the ratio of the ED40 concentrations of the normorphine and compound in guinea pig ileum; TS= Too shallow to estimate ED40; assay type: functional, tissue-based; summary of the method: as §2

Kappa-type opioid receptor (Mus musculus), sequence (P33534 whole entry): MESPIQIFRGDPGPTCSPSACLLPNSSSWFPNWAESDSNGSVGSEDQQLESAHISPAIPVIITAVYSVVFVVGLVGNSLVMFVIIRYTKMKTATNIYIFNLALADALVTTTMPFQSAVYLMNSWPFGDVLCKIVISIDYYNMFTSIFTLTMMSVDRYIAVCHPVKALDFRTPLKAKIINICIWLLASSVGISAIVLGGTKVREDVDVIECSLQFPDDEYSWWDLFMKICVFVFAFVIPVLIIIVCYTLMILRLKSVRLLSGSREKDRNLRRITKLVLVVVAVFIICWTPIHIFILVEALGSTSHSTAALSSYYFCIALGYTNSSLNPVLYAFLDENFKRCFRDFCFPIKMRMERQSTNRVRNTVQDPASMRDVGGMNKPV
Mu-type opioid receptor (Cavia porcellus), sequence (P97266 whole entry): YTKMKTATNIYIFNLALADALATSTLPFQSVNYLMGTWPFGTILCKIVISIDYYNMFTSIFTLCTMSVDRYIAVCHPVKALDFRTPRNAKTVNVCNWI
Mu-type opioid receptor (Mus musculus), sequence (P42866 whole entry): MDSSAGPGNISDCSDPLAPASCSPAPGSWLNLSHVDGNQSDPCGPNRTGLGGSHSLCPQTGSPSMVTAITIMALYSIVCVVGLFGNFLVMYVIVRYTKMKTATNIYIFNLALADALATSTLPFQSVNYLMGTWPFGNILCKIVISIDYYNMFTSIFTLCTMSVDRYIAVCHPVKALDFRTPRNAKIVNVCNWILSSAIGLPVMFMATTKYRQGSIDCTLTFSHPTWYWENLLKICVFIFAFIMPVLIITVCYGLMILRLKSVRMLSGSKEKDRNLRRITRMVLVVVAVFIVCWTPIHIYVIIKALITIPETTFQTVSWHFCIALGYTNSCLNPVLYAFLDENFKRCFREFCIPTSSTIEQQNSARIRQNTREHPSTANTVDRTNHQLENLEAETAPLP
Delta-type opioid receptor (Mus musculus), sequence (P32300 whole entry): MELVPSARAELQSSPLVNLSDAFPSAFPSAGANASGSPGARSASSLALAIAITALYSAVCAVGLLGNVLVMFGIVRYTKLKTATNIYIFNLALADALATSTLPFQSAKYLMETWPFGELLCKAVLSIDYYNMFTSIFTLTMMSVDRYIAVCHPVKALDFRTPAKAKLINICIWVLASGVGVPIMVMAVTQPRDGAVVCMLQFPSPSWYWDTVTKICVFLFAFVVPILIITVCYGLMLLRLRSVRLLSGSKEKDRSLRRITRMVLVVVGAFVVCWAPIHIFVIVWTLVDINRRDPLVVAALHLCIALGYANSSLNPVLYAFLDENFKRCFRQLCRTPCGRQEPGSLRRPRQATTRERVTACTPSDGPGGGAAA
T1 sequence (P35372 whole entry, looked up): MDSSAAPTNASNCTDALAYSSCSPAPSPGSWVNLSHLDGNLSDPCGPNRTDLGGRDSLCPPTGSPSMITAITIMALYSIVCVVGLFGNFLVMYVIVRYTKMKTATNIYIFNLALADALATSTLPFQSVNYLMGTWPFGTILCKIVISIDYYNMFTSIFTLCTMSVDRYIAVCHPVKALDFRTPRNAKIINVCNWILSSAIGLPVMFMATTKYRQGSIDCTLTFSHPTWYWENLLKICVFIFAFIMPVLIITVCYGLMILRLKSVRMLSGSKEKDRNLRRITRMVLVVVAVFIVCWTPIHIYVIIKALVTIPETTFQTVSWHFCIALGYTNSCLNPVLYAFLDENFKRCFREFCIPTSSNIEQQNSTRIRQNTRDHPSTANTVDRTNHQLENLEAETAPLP
T1 sequence (P41143 whole entry, looked up): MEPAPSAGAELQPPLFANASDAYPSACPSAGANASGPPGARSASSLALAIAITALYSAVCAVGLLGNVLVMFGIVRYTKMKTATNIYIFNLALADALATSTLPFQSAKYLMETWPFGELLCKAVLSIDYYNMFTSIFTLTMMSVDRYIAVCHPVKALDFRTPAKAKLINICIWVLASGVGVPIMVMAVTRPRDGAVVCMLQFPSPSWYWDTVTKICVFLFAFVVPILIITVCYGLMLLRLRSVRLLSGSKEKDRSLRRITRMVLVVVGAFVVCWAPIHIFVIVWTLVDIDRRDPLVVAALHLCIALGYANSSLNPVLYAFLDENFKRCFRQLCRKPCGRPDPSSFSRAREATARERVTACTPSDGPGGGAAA
Opioid receptors; mu & kappa (Homo sapiens), sequence (P35372 whole entry, looked up): as the sequence (P35372 whole entry, looked up) above
Opioid receptors; mu & kappa (Homo sapiens), sequence (P41145 whole entry, looked up): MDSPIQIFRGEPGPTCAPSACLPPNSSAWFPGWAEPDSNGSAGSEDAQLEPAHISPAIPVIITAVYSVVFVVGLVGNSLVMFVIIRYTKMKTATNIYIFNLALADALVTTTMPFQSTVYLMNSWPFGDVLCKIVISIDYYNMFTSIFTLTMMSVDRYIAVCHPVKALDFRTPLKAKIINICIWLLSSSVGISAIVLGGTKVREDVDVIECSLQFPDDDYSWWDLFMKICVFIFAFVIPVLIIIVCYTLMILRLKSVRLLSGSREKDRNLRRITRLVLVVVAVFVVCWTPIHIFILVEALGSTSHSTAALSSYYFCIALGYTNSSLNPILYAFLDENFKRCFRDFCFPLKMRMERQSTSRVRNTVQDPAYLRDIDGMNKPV
Mu-type opioid receptor (Homo sapiens), sequence (P35372 whole entry): as the sequence (P35372 whole entry, looked up) above

Compound | Ke [1] | Ke [2] | Ratio [4] | Ratio [5] | Ke [6] | Selectivity ratio [8] | Selectivity ratio [9] | Ke [10] | Ratio [11] | also measured
COc1ccc2c(c1OC)[C@]13CCN(CC4CC4)[C@H](C2)[C@]1(OC)CCC(=O)C3 | 0.744 µM | 120 nM | inactive | inactive | 2100 nM | – | – | – | – | Ratio [3]: inactive
CO[C@@]12CCC(=O)[C@@H]3Oc4cccc5c4C31CCN(CC1CC1)[C@@H]2C5 | 4.03 µM | 168 nM | – | – | 648 nM | – | – | – | – | Selectivity ratio [7]: 24
CO[C@@]12CCC(=O)C[C@@]13CCN(CC1CC1)[C@@H]2Cc1cccc(OC(C)C)c13 | – | 108 nM | inactive | – | 2410 nM | 22 | 105 | 11300 nM | – | –
C=CCN1CC[C@]23CC(=O)CC[C@@]2(OCC)[C@H]1Cc1ccc(OC)c(OC)c13 | – | 184 nM | – | – | 6190 nM | 34 | 3.6 | 665 nM | 0.001 | Ratio [12]: 1
C=CCN1CC[C@]23CC(=O)CC[C@@]2(OC)[C@H]1Cc1cccc(OC)c13 | 6.45 µM | 230 nM | – | – | 6040 nM | – | – | – | – | –
C=CCN1CC[C@]23CC(=O)CC[C@@]2(OC)[C@H]1Cc1ccc(OC)c(OC)c13 | – | 118 nM | inactive | inactive | 3900 nM | – | – | 179 nM | – | Ratio [13]: inactive
CCCCOc1cccc2c1[C@]13CCN(CC4CC4)[C@H](C2)[C@]1(OC)CCC(=O)C3 | 2.05 µM | 21 nM | – | – | 811 nM | – | – | – | – | –
COc1cccc2c1[C@]13CCN(CC4CC4)[C@H](C2)[C@]1(OC)CCC(=O)C3 | – | – | – | – | – | 28 | 110 | – | – | –
C=CCN1CC[C@]23CC(=O)CC[C@@]2(OCC)[C@H]1Cc1cccc(OC)c13 | – | 81 nM | inactive | inactive | 2560 nM | 32 | 46 | 3740 nM | 0.0004 | –
CO[C@@]12CCC(=O)C[C@@]13CCN(CC1CC1)[C@@H]2Cc1cccc(O)c13 | – | – | – | – | – | – | – | – | – | Ratio [14]: inactive; Ratio [15]: 0.001; Ratio [16]: 0.0007
CO[C@@]12CCC(=O)C[C@@]13CCN(CC1CC1)[C@@H]2Cc1ccccc13 | – | – | – | – | – | – | – | – | – | Ratio [17]: 0.0004; Ratio [18]: 0.004; Ratio [16]: 0.0008
CCO[C@@]12CCC(=O)C[C@@]13CCN(CC1CC1)[C@@H]2Cc1ccc(OC)c(OC)c13 | – | 46 nM | inactive | – | 5300 nM | 115 | 33 | 1540 nM | 0.0015 | Ratio [19]: inactive
CCO[C@@]12CCC(=O)C[C@@]13CCN(CC1CC1)[C@@H]2Cc1cccc(OC)c13 | – | 21.7 nM | inactive | inactive | 1130 nM | 52 | 98 | 2130 nM | 0.0014 | –
